ChEMBL document CHEMBL1137939, “Manipulation of kinetic profiles in 2-aryl propionic acid cyclooxygenase inhibitors” (Bioorg Med Chem Lett, 2004)

Molecular target: T1, Prostaglandin G/H synthase 1 (Ovis aries, UniProt P05979)
T1 sequence (P05979 whole entry): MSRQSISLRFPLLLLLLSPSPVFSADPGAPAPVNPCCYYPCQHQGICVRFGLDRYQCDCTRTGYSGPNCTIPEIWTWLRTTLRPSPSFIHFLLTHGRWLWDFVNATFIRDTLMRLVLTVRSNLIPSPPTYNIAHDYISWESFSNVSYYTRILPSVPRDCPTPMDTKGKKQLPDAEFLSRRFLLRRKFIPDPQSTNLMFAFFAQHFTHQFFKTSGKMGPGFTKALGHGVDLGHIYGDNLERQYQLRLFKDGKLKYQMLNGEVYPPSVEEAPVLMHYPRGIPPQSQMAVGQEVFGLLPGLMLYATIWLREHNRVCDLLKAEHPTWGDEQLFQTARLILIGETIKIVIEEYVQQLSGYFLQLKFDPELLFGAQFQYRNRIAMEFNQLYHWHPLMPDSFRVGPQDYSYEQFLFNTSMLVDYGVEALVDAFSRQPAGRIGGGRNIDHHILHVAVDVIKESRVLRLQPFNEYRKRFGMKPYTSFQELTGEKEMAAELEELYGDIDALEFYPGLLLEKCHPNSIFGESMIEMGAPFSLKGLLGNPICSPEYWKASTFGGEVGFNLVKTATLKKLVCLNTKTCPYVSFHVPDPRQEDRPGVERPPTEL
Test: Reversible competitive inhibition of prostaglandin G/H synthase 1
Method in brief: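 Ovine seminal vesicle COX-1, purified to >95% (Coomassie SDS-PAGE) and hematin-reconstituted. Coupled cyclooxygenase-peroxidase assay at 22 °C in 0.1 M Tris–HCl pH 8.0, read as TMPD oxidation after arachidonic acid start. Initial rates were taken because the enzyme auto-inactivates. Hydrogen-peroxide-initiated controls checked for peroxidase inhibition.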

| SMILES | IC50 [µM] |
| --- | --- |
| COC(=O)C(C)c1ccc(-c2ccccc2)cc1 (stereo not given) | 28.5 |
| CC(C(=O)N(C)C)c1ccc(-c2ccccc2)c(F)c1 (stereo not given) | 215 |
| CC(C)Cc1ccc(C(C)C(=O)O)cc1Br (stereo not given) | 0.11 |
| CNC(=O)C(C)c1ccc(-c2ccccc2)c(F)c1 (stereo not given) | 24 |
| CNC(=O)C(C)c1ccc(-c2ccccc2)cc1 (stereo not given) | 19.5 |
| CC(C(N)=O)c1ccc(-c2ccccc2)cc1 (stereo not given) | 64.5 |
| COC(=O)C(C)c1ccc(-c2ccccc2)c(F)c1 (stereo not given) | 210 |
| CC(C(=O)N(C)C)c1ccc(-c2ccccc2)cc1 (stereo not given) | 4.8 |
| CC(C)Cc1ccc(C(C)C(=O)O)cc1[N+](=O)[O-] (stereo not given) | 59 |
| CC(C(N)=O)c1ccc(-c2ccccc2)c(F)c1 (stereo not given) | 8.3 |
